Test [1] has as its system Mus musculus. Briefly: In vivo Antagonism (ip) of 0.1 mg/kg clonidine-induced analgesia (po) determined in phenylquinone-induced writhing assay at a dose of 30 mg/kg dose; the ratio is 4/10. Format: functional, organism-based. The gist of the method: (§1)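 Male mice (18–22 g) receive the test substance ip, then clonidine 0.1 mg/kg po 30 min later. Phenylquinone is given ip 20 min after clonidine. Mice writhing 5–15 min after phenylquinone count as reactors. The result is the number of mice, out of n = 10 per experiment, in which clonidine analgesia is reversed.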

For test [2], the species on record is Mus musculus. Briefly: Antidepressant potential (duration) by using the behavioral despair model. The test is classed as functional.
The test system of test [3] is Mus musculus. Kind of test: In vivo central presynaptic alpha-blockade using [3H]rauwolscine in mice (injected iv 20 min later and the mice were sacrificed at 35 min). The test is classed as functional. The conditions noted are these: read-out: ID50 (the source's name). An outline of the steps:
(§2)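 Mice get test drug or vehicle ip at zero time, then [3H]rauwolscine iv 20 min later, and are sacrificed at 35 min. Displacement is measured in mouse forebrain. […] ID50 and 95% confidence limits follow the Granat method.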

Test [4] deals with serotonin (5-HT) receptor (Bos taurus).
Test [5] has as its system Rattus norvegicus. Briefly: In vivo determination of MHPG-SO4 level in rat whole brain at a dose 10 mg/kg ip administration (5 rats). The test is classed as functional. As to conditions: route intraperitoneal. An outline of the steps: (§3)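 Rats, five per experiment, receive test agent ip as a corn starch suspension and are sacrificed 2 h later. Whole-brain MHPG-SO4 (μg/g) is measured by the Meek and Neff procedure and expressed as a percentage of control, ± SE.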

The subject of test [6] is Rattus norvegicus. Kind of test: In vivo determination of MHPG-SO4 level in rat whole brain at a dose 20 mg/kg ip administration (5 rats). As to conditions: route intraperitoneal. Format: functional. An outline of the steps:
as §3

For test [7], the system named is Rattus norvegicus. Briefly: In vivo determination of MHPG-SO4 level in rat whole brain at a dose 0 mg/kg intraperitoneal administration. Format: functional. An outline of the steps:
as §3

Test [8] has as its system Rattus norvegicus. Kind of test: In vivo determination of MHPG-SO4 level in rat whole brain at a dose 30 mg/kg ip administration (5 rats). Format: functional. As to conditions: route intraperitoneal. An outline of the steps:
(§4)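 Rats were given the test agent or vehicle ip as a suspension in corn starch. They were killed 2 h later, and MHPG-SO₄ was measured in whole brain in μg/g ± SE and as % of vehicle control. Five rats were used per experiment.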

Test [9] is described as follows: (§5) In vitro antihistamine activity, by activation of guinea pig cerebral cortex adenylate cyclase by histamine mediated by both H1 and H2 receptors. Format: functional, tissue-based, Cavia porcellus. An outline of the steps: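 Adenylate cyclase preparation from guinea pig cerebral cortex, activated by histamine (acting via H1 + H2 receptors). Percent inhibition is measured in triplicate over a wide concentration range, and IC50 is calculated from those data. Psychoyos procedure.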

Test [10] relates to Rattus norvegicus. Kind of test: In vivo determination of MHPG-SO4 level in rat whole brain at a dose 20 mg/kg intraperitoneal administration. The test is classed as functional. An outline of the steps:
as §3

Test [11] concerns the target T1, Cerebral cortex alpha adrenergic receptor (Bos taurus, UniProt Q28838+P18130).
T1 sequence (Q28838 whole entry): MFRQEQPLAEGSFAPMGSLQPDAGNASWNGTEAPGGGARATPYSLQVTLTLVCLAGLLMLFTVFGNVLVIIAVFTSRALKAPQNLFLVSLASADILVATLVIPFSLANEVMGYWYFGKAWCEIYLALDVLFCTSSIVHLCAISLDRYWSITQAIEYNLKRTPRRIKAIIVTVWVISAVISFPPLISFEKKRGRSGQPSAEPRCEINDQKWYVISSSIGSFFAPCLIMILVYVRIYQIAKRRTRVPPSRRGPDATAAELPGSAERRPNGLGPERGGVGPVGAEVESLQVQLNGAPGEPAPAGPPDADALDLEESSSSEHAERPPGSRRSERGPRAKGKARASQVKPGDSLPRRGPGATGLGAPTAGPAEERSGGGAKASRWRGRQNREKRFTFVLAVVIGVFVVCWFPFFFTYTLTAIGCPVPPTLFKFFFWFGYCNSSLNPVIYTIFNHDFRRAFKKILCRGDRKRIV
T1 sequence (P18130 whole entry): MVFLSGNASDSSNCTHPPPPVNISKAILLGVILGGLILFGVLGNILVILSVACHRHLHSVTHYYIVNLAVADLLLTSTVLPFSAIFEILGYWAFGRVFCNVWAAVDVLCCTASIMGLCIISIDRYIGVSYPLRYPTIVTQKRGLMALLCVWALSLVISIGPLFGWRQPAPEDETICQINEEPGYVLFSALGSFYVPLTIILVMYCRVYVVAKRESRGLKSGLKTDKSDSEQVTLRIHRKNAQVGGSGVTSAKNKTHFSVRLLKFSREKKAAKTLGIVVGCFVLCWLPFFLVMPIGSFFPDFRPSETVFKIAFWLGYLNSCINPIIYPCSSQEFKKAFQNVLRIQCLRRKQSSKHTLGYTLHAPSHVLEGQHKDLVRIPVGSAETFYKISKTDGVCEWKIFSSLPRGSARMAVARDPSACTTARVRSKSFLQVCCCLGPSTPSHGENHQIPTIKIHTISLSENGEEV
Kind of test: In vitro binding affinity towards alpha-adrenoceptor of calf cortex membrane Site B using [3H]-clonidine.

Test [12] deals with Rattus norvegicus. Kind of test: In vivo determination of MHPG-SO4 level in rat whole brain at a dose 3 0 mg/kg ip administration. Format: functional. As to conditions: route intraperitoneal. The gist of the method: as §3
Test [13] concerns the target Adrenergic receptor alpha. Kind of test: In vitro binding affinity towards alpha-adreno ceptor of rat forebrain using [3H]prazosin. An outline of the steps: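 Rat forebrain membranes, [3H]prazosin binding by the Greengrass and Bremner procedure, with ascorbic acid omitted from the incubation medium. Drugs are tested in triplicate over a wide concentration range in a single experiment.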

Test [14] has as its target T1, Cerebral cortex alpha adrenergic receptor. Kind of test: In vitro binding affinity towards alpha-adrenoceptor of calf cortex membrane Site A using [3H]clonidine.
The target of the next test is Histamine H2 receptor (Cavia porcellus, UniProt P47747). Kind of test: In vitro antihistamine activity by activation of 4-methylhistamine mediated by Histamine H2 receptor. The test is classed as functional.
Histamine H2 receptor, sequence (P47747 whole entry): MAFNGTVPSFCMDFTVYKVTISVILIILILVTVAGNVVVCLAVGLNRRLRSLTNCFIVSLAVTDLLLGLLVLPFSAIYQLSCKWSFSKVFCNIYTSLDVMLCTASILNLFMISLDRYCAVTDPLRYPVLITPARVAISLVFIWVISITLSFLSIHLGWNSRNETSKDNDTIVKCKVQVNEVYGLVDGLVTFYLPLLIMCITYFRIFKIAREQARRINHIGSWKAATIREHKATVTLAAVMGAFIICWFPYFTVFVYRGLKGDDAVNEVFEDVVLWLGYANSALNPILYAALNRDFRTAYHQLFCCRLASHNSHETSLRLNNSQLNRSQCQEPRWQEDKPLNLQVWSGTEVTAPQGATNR
The test system of test [15] is Rattus norvegicus. Kind of test: In vivo determination of MHPG-SO4 level in rat whole brain at a dose 10 mg/kg intraperitoneal administration. Format: functional. The gist of the method: as §3
The target of test [16] is serotonin (5-HT) receptor (Bos taurus). Briefly: In vitro binding affinity of serotonin receptor by interacting with high affinity, [3H]serotonin from calf caudate nucleus.
In test [17] the test system is Mus musculus. Kind of test: Central presynaptic alpha-blockade using [3H]rauwolscine (injected iv 20 min later and the mice were sacrificed at 35 min) (in vivo);value ranges between (1.2-5.9). As to conditions: read-out: ID50 (the source's name). Format: functional. The gist of the method:
as §2

Test [18] has as its system Mus musculus. Kind of test: In vivo Antagonism (ip) of 0.1 mg/kg clonidine-induced analgesia (po) determined in phenylquinone-induced writhing assay at 10 mg/kg dose; the ratio being 4/10. The test is classed as functional, organism-based. The gist of the method: as §1
On the technique in general: In writhing tests, fewer writhes than in controls are read as antinociception.

In test [19] the test system is Mus musculus. Briefly: In vivo central presynaptic alpha-blockade using [3H]rauwolscine (injected iv 20 min later and the mice were sacrificed at 35 min). As to conditions: read-out: ID50.
The subject of test [20] is Rattus norvegicus. Briefly: In vivo determination of MHPG-SO4 level in rat whole brain at a dose 0 mg/kg ip administration. Format: functional. The conditions noted are these: route intraperitoneal. An outline of the steps:
as §4

Test [21] is described as follows: as §5.
In test [22] the test system is Rattus norvegicus. Briefly: In vivo determination of MHPG-SO4 level in rat whole brain at a dose 30 mg/kg ip administration. As to conditions: route intraperitoneal. The test is classed as functional. An outline of the steps:
as §4

Structures are written as SMILES. Calls of active or inactive are those of the source.

A word on the IC50: it is the concentration that gives 50% inhibition. A high value points to lower potency. For `CN1CCN2c3ccccc3Cc3ccsc3C2C1` (stereo unspecified), in the test with Mus musculus [1], the Antagonism entry was “Partially active”. For the same compound, the Duration in the test listed under Mus musculus [2] turned out to be 185 s. In the test on Mus musculus [3], the ED50 was determined as 3.3 mg/kg. Moreover, the IC50 in test [4] stood at 0.5 µM; in [9] it was 0.28 µM; in [11], 0.003 µM; in test [13], 1.4 µM; in [14], 0.003 µM; at Histamine H2 receptor it was 19 µM. Further, the Control is recorded as 136% in the test on Rattus norvegicus [5], 191% in the test on Rattus norvegicus [6] and 245% in the test on Rattus norvegicus [8]. The MHPG_SO4 in the test with Rattus norvegicus [7] was found to be 0.11 µg/g; in the test with Rattus norvegicus [15], 0.15 µg/g. Moreover, the values for the MHPG SO4 with Rattus norvegicus [10] and in the test with Rattus norvegicus [12] were 0.21 µg/g and 0.27 µg/g, respectively.

For `CN1CCN2c3ccccc3Cc3sccc3C2C1` (stereo unspecified), the IC50 in test [16] turned out to be 0.1 µM; in test [9] it was 0.09 µM; in [11], 0.003 µM; in test [13] it was 0.3 µM; in test [14], 0.002 µM; against Histamine H2 receptor it was 7.2 µM. In the test on Mus musculus [17], the ED50 is 2.7 mg/kg. In the test with Mus musculus [18], the Antagonism entry is “Partially active”.

Regarding `CN1CCN2c3ccccc3Cc3ccccc3C2C1.Cl` (stereo unspecified) [MIANSERIN HYDROCHLORIDE], the Duration in the test listed under Mus musculus [2] stood at 186 s. Moreover, the ED50 with Mus musculus [19] was found to be 3.7 mg/kg. This compound yielded an MHPG_SO4 with Rattus norvegicus [20] of 0.11 µg/g. Besides, the concentration for half-maximal inhibition (IC50) in test [21] was found to be 0.19 µM; against Histamine H2 receptor, 3.8 µM. Moreover, the Control in the test on Rattus norvegicus [8] was determined as 180%. This compound also had an MHPG SO4 with Rattus norvegicus [22] of 0.19 µg/g.

(Values after ChEMBL document CHEMBL1122264, “Synthesis and biological properties of thiophene ring analogues of mianserin” (J Med Chem, 1983).)
